Experimental data: ChEMBL document CHEMBL1150569, “Three new furan derivatives and a new fatty acid from a Taiwanese marine sponge Plakortis simplex” (J Nat Prod, 2001); call rule not given here
Converted amounts (≈) assume the structure as drawn.

Assays:
[1] = Cytotoxicity against human COLO250 cells; assay type: functional, cell-based
How it was run: (§1)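 In vitro cytotoxicity against human tumor cells: COLO-250 colon carcinoma cells and KB-16 nasopharyngeal carcinoma cells. Activity expressed as IC50 in µg/mL.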

[2] = Cytotoxicity against human KB16 cells; assay type: functional, cell-based; how it was run: as §1
[3] = Homo sapiens, KB16, read-out: IC50

Compound	IC50 [1]	IC50 ([2]; kb16)	IC50 [2, 3]	IC50 ([1]; Homo sapiens, read-out: IC50)
COC(=O)C[C@@H]1C=CC(=O)O1	Not Active	Not Active		
CCCCC(CCC=O)CCCCCCCc1ccc(CC(=O)OC)o1 (stereo not drawn) [PLAKORSIN C]	Not Active	Not Active		
CCCCCCCCCCCCCCCC[C@@]1(OC)C=C[C@@H](CC(=O)OC)OO1 [CHONDRILLIN]	Not Active		0.74 µg/mL (≈ 1.79 µM)	
CCCCCCCCCCCCCCCCc1ccc(CC(=O)O)o1 [PLAKORSIN B]			3.43 µg/mL (≈ 9.78 µM)	0.28 µg/mL (≈ 0.799 µM)
COC(=O)/C=C\C=C/C(=O)O	Not Active	Not Active		
CCCCCCCCCCCCCCCC[C@@]1(OC)C=C[C@H](CC(=O)OC)OO1	Not Active	Not Active		
CCCCCCCCCCCCCCCCc1ccc(CC(=O)OC)o1 [PLAKORSIN A]	Not Active	Not Active		
COC(=O)CCC(=O)CC(=O)OC	Not Active	Not Active		
CCCCCCCCCCCCCCCCC(=O)/C=C/C1OC1C(=O)O (stereo not drawn) [PLAKORTIC ACID]	Not Active	Not Active		
